Source: PubChem BioAssay (several laboratories)
Most compounds without a hit are left out; they make up all but 2.1% or so of the library.
MEX-5 binding: MEX-5 zinc finger RNA-binding disruptors – biochemical, C. elegans, fluorescence polarization, MLPCN library, primary screen; Zinc finger protein mex-5 (Caenorhabditis elegans), Q9XUB2; MEX-5/FITC-TCR2 RNA binding; stronger effect = lower value; activity score (negative = inhibition of binding), % at 10 µM; 0.38% of 300,000 active; AID 1832, 2009;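 active = inhibition past about -25% in most replicates, and total fluorescence under double the plate's negative control median, limit read from the data; inconclusive = replicates evenly split on the limit, or fluorescence at least double controls; inactive = too little inhibition in most replicates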;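 also: 0% = DMSO and -100% = 5 µM competing unlabeled TCR2 RNA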
Target sequence (Q9XUB2 whole entry, looked up): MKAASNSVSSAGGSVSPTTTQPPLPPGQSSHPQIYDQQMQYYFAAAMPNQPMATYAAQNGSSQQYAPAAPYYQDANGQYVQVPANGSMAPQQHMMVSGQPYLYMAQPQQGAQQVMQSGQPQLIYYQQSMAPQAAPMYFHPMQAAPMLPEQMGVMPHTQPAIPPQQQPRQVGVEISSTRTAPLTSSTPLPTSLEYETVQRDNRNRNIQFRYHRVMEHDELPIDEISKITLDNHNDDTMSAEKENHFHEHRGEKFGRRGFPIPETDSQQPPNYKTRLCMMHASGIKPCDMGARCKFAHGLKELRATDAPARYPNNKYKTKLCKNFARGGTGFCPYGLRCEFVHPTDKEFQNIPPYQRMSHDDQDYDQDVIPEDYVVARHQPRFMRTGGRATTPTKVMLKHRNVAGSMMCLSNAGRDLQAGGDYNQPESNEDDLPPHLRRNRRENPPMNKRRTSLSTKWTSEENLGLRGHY
RanGTP-Imp inh: inhibitors of RanGTP-importin-beta interaction, primary screen, biochemical, FRET, CFP-Ran, YFP-importin-beta, homogeneous. cell-free CFP-Ran/YFP-importin-beta FRET ratio. inhibition, % (concentration not given with the values). 1.1% of 300,000 active. AID 2216, 2009;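 active = more than half of the replicate wells show a fall in the fluorescence ratio signal beyond about 16%, limit read from the data, passing the limit was not always enough; inconclusive = exactly half of the replicate wells pass the set limit; inactive = fewer than half of replicates pass the limit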;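 also: 0% = DMSO wells and 100% = Ran loaded with GDP instead of GTP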
Runt-CBFb FRET: inhibitors of RUNX1 Runt–CBFb binding, primary screen, biochemical, FRET, Cerulean-Runt, Venus-CBFb, uHTS; Runt-related transcription factor 1 (Homo sapiens) + Core-binding factor subunit beta …; Cerulean-Runt/Venus-CBFb FRET ratio 530/480, 1 h; inhibition, % at 20 µM; 0.46% of 220,000 active;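 active = inhibition over about 50% at 20 µM in the single-dose screen, limit read from the data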;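 also: 0% = DMSO wells and 100% = excess unlabeled CBFb competitor control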
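Schedule: protein complex preformed 1 h, compound exposure 1 h, room temperature, dark; test system: Cerulean-labeled Runt domain protein; amount: 100 nM per protein; buffer or medium: Tris 50 mM pH 7.5, KCl, K2SO4, 0.01% BSA; read-out: loss of energy transfer signal; detection: FRET fluorescence; controls: 5 µM unlabeled CBFb as full-inhibition high control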
proKLK7 act: proKLK7 zymogen activators, primary screen, biochemical, fluorescence intensity; Kallikrein-7 (Homo sapiens), P49862; purified proKLK7, EDANS-DABCYL substrate fluorescence; 100% is mature enzyme control, 0% vehicle; activation, % at 7 µM; 0.9% of 370,000 active; AID 652039, 2013;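 active = activation above the mean of all tested compounds plus 3 SD, computed per campaign excluding outliers beyond control limits, cut at about 13% in these data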
Target sequence (P49862 whole entry, looked up): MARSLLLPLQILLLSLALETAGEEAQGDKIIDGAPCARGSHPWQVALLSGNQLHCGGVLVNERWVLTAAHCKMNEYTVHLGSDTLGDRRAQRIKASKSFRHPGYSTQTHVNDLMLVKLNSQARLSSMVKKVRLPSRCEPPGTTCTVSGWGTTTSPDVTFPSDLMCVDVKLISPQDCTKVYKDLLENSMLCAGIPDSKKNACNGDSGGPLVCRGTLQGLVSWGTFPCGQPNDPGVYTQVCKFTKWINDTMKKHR
Runt-SMMHC FRET: inhibitors of RUNX1 Runt–CBFb-SMMHC binding, primary screen, biochemical, FRET, Cerulean-Runt, Venus-CBFb-SMMHC, uHTS | Runt-related transcription factor 1 (Homo sapiens) + Core-binding factor subunit beta … | Cerulean-Runt/Venus-CBFb-SMMHC FRET ratio 530/480, 1 h | inhibition, % at 20 µM | 0.74% of 220,000 active | AID 1434, 2008;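 active = mean inhibition across duplicate retests at 20 µM reaching about 50%, limit read from the data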;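 also: 0% = DMSO wells and 100% = wells with excess untagged CBFb-SMMHC; inhibitors lower the FRET ratio by blocking Runt binding to CBFb-SMMHC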
KLK7 act conf: proKLK7 zymogen activators, confirmation, biochemical, fluorescence intensity, triplicate | purified proKLK7, EDANS-DABCYL substrate fluorescence; scaled: vehicle 0, mature enzyme 100 | shares compounds with proKLK7 act | 68% of 3,200 active | activation, % at 7 µM;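 active = activation, as change over the incubation, above the mean of all tested compounds plus 3 SD, cut at about 13% in these data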
EDANS-DABCYL int: EDANS-DABCYL substrate optical interference, artefact control for kallikrein-7 zymogen activator project, biochemical, fluorescence intensity, high throughput; shares compounds with proKLK7 act; activation, % at 7 µM; no enzyme, 4 h; solvent 0%, active enzyme control 100%; AID 686952, 2013; 80% of 3,200 active;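 active = activation above the all-compound mean plus 3 SD, ignoring values outside control-based bounds, cut at about 4.8% in these data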;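 also: value is the 4 h activation minus the activation read at time zero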
EDANS interf: optically interferes with EDANS-DABCYL fluorescence, kallikrein-7 activator counter-screen. shares compounds with proKLK7 act. EDANS-DABCYL peptide fluorescence interference, no enzyme. EC50, µM. 20% of 250 active. AID 720493;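 active = compounds that raise the fluorescence signal in this interference counterscreen, with EC50 at or below 10 µM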;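 also: intact quenched peptide substrate alone read at 355 nm excitation and 520 nm emission; signal is fluorescence gain from T0 to T4 after four hours at room temperature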
Starred values were filed as active, the others as inactive; i = inactive; ? = inconclusive; / = no result shown.

SMILES	MEX-5 binding	RanGTP-Imp inh	Runt-CBFb FRET	proKLK7 act	Runt-SMMHC FRET	KLK7 act conf	EDANS-DABCYL int	others
Cc1nc2ccc(NC(=O)N3CCCCC3)cc2nc1C	-2	-15	-7	35*	-22	69*	57*	EDANS interf=>69
Cc1cc(N2C(=O)C3C4c5ccccc5C(c5ccccc54)C3C2=O)no1 (centres undefined)	0	-1	-2	0	4	/	/
CNc1cncc(-c2cccc(C(=O)N(C)C)c2)n1	/	/	/	51*	/	60*	63*
CC(=O)COc1ccc2c3c(c(=O)oc2c1C)CCCCC3	-1	?	0	0	4	/	/
O=C(CCc1ccccc1)N[C@H]1[C@H](OC(=O)c2cnccn2)CCC[C@@]12C(=O)N(Cc1ccccc1)c1ccccc12	/	/	/	1	/	/	/
CC1(C)CC(=O)C2=C(C1)Nc1ccccc1S2	?	2	5	3	-18	/	/
Cc1ccc2nc(CNC(=O)C3CCC(=O)N(Cc4ccccc4F)C3)cn2c1 (centres undefined)	1	-2	/	0	/	/	/
COc1ccc2nc(C)cc(C(=O)O)c2c1	-3	-1	0	5	1	/	/
Cc1cc(C)c2c(N)c(C(=O)Nc3ncc(C)s3)sc2n1	/	/	65*	33*	95*	-27	-48
CCN(C(=O)c1coc(=O)c(Br)c1)c1ccc2c(c1)OCO2	-12	-11	-11	-6	-29	/	/
Cc1cccn2c(=O)c3cc(C(=O)NCCN4CCOCC4)n(C)c3nc12	0	4	/	19*	/	-49	-38
C=CC[C@H](CC(=O)NCCO)C(=O)N[C@H](COC(=O)[C@H](CC=C)CC(=O)OC(C)(C)C)Cc1c[nH]c2ccccc12	/	/	/	1	/	/	/
CCN(CC)CCCNc1nc2cc(OC)c(OC)cc2c2nc(-c3cccnc3)nn12	4	-4	0	1	1	/	/
CCCn1c(N)c(N(CCOC)C(=O)COC(=O)c2ccccc2NCCO)c(=O)[nH]c1=O	0	4	/	24*	/	29*	29*
CC(C)Oc1ccc2c3c(c(=O)oc2c1)CCC3	4	3	-3	1	0	/	/
COc1ccc(-c2csc(NC(=O)c3ccc(S(=O)(=O)N4CCc5ccccc5C4)cc3)n2)c(OC)c1	2	4	-3	55*	-12	59*	79*
CN(C)c1ccc(-c2cccc3nccn23)cc1	/	/	/	40*	/	70*	60*	EDANS interf=>70
CC(=O)Nc1c(OC(C)=O)ccc2c(C)cc(=O)oc12	1	2	7	175*	10	489*	515*
CC1(C)Oc2cc3oc(C(=O)O)cc(=O)c3cc2-c2ccccc21	/	/	/	100*	/	68*	67*
CCN(CC)CCCNC(=O)c1cc2c(=O)n(CC)c3ccccc3c2s1	1	0	/	12	/	/	/
CC1(C)Cc2ccccc2-c2nc(NCCCO)n(-c3ccccc3)c(=O)c21	0	-2	-2	15*	1	-53	-30
Oc1[nH]c2ccccc2c1N=Nc1ccccc1Cl	/	/	/	0	/	/	/
Clc1ccc(-c2cn3cccnc3n2)cc1Cl	-3	3	-2	6	-1	/	/
C/C(=N\NC(=O)CNc1cccc2ccccc12)c1ccccc1	0	-1	1	46*	-2	2	2
CC[C@]12c3[nH]c4cc(-c5ccco5)ccc4c3CCN1C(=O)[C@@H](CC(=O)NCCCN(C)C)C[C@@H]2C(=O)N1CCN(C(=O)c2ccco2)CC1	/	/	/	84*	/	47*	63*
SMILES	MEX-5 binding	RanGTP-Imp inh	Runt-CBFb FRET	proKLK7 act	Runt-SMMHC FRET	KLK7 act conf	EDANS-DABCYL int	others
COc1ccc(S(=O)(=O)NCCc2cn3nc(C)c(C)nc3n2)cc1F	-3	17*	/	20*	/	73*	81*
CCN1C(=O)c2cccc3c(S(=O)(=O)NCCCN4CCOCC4)ccc1c23	-1	-3	-11	51*	-52	44*	43*
COCCn1c2nc(=O)n(-c3ccccc3)c(=O)c-2nc2ccccc21	/	/	/	49*	/	40*	45*
Cc1cccc(C)c1NC(=O)C(c1ccc(C#N)cc1)n1c(=O)c(-c2cc3ccccc3[nH]2)nc2ccccc21 (centres undefined)	/	/	/	-67	/	/	/
COc1ccc(-c2cc(C(=O)OCC(=O)NC(C)C)c3ccccc3n2)cc1	1	-2	1	21*	2	33*	40*
COc1cccc2[nH]c3c(N4CCC(C(N)=O)CC4)ncnc3c12	-2	2	0	25*	-1	47*	43*
CCn1c(C)nnc1SCC(=O)Nc1nccs1	1	1	/	-1	/	/	/
COc1ccc(N2CCN(C(=O)CSc3nnc(-c4ccco4)n3C)CC2)cc1	1	6	2	1	-2	/	/
O=C(c1ccc(Cl)cc1)C1CCN(C(=O)c2ccc(F)cc2)CC1	5	2	/	0	/	/	/
Cc1cc(=O)oc(C)c1C(=O)Nc1ccc2nsnc2c1	-3	3	-2	1	3	/	/
Cc1cccnc1NC(=O)c1ccc([N+](=O)[O-])o1	0	-1	2	17*	4	19*	21*
COc1ccccc1N(C)S(=O)(=O)c1ccc(C(=O)Nc2ccc(C(N)=O)cc2)cc1	/	/	/	24*	/	22*	3	EDANS interf=i
Cc1cc(=O)oc2c(CN3CCCC3)c(O)ccc12	-1	9	/	45*	/	76*	75*
COc1cccc(CN(C)C[C@H]2OCc3cnnn3CCCC(=O)N([C@H](C)CO)C[C@@H]2C)c1	/	/	/	0	/	/	/
CCc1ccc(CN(C)C(=O)C2CCC(=O)N(Cc3ccccn3)C2)cc1 (centres undefined)	-3	?	/	0	/	/	/
CCCCCc1ccc(NC(=O)OCCCN2CCC3(CCC(c4ccccc4)CC3)C2=O)cc1 (centres undefined)	/	/	/	0	/	/	/
CCOC(=O)Cn1c(=NC(=O)c2cc(-c3cccs3)nc3ccccc23)sc2cc(S(N)(=O)=O)ccc21	-17	10	-79	172*	-43	-2	-15
CCCn1c(N)c(N2CCCCC2)c(=O)n(CC(=O)Nc2ccccc2)c1=O	2	-2	0	1	4	/	/
